A short description of data set [1]: Cytotoxicity against human SV5A8 cells. It counts as functional, cell-based. Summed up: (§1)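 Reporter cell lines 22C11 and 33.13 with control line 5A8; IC50 from means of at least two experiments; toxicity flagged as the minimal dose where cell killing appeared by Renilla luciferase signal.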
In data set [2] the target is Catenin beta-1 (Homo sapiens) (UniProt P35222). Put plainly: Inhibition of Beta-catenin/Tcf-4 pathway in human Tcf22C11 cell assessed as inhibition of reporter activity by cell-based reporter assay. Background: Reporter assays use an easily measured gene product as a stand-in for the process of interest.
Data set [3] has the same target. Kind of data set: Inhibition of Beta-catenin/Tcf-4 pathway in human Tcf 33.13 cell assessed as inhibition of reporter activity by cell-based reporter assay.
Data set [4] is described as follows: Oral bioavailability in mouse at 25 mg/kg. Conditions: in vivo. It counts as ADME, organism-based. Summed up: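 Female nude mice dosed orally at 25 mg/kg; oral bioavailability (%) determined from pharmacokinetic study.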
A short description of data set [5]: Plasma concentration in nude mouse at 50 mg/kg, po after 8 hrs. It counts as ADME, organism-based. More on the design: dose 50 mg/kg, route oral. In short, it runs like this:
(§2)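 Tumour-bearing nude mice (n = 4) given one oral dose (50 or 200 mg/kg); plasma and tumour drug concentrations (ng/mL) measured 8 h after dosing; tumour/plasma ratio calculated from these.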

Data set [6] can be described thus: Drug level in tumor of nude mouse bearing HT29 or HCT116 cells at 50 mg/kg, po after 8 hrs. It counts as ADME, organism-based, Neoplasm, HCT-116. To be noted: read-out: Ct. More on the design: dose 50 mg/kg, route oral. In short, it runs like this: as §2
Data set [7] in a line: Ratio of Drug level in tumor to mouse plasma at 50 mg/kg, po. In short, it runs like this: as §2
Data set [8] in a line: Inhibition of […]/Tcf-4 pathway in human Tcf22C11 cell assessed as inhibition of reporter activity by cell-based reporter assay. It counts as functional. Summed up: as §1
The nature of data set [9]: Inhibition of […]/Tcf-4 pathway in human Tcf 33.13 cell assessed as inhibition of reporter activity by cell-based reporter assay. It counts as functional. In short, it runs like this:
as §1

The nature of data set [10]: Plasma concentration in mouse at 200 mg/kg, po after 8 hrs. It is filed as ADME, organism-based. More on the design: dose 200 mg/kg, route oral. Summed up:
as §2

Data set [11] can be described thus: Drug level in tumor of nude mouse bearing HT29 or HCT116 tumor at 200 mg/kg, po after 8 hrs. It counts as ADME, organism-based, Neoplasm. More on the design: dose 200 mg/kg, route oral. Conditions: read-out: Ct. In short, it runs like this: as §2
Data set [12] deals with HT-29. Kind of data set: Antitumor activity against human HT-29 cells xenografted in nude mouse assessed as tumor growth inhibition at 200 mg/kg, po after 17 days. It counts as functional. Conditions: HT-29, 408 h, read-out: TGI. Summed up: (§3)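 Nude mice carrying subcutaneous HT29 or HCT116 tumours; oral dosing at 25, 50, 100 or 200 mg/kg once daily for 17 days; tumour volume measured; growth inhibition assessed at end of treatment.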
A general note: In xenograft studies the graft and the host belong to different species.

A short description of data set [13]: Ratio of Drug level in tumor to mouse plasma at 200 mg/kg, po. In short, it runs like this: as §2
Data set [14] can be described thus: Aqueous solubility at pH 7.4. It counts as physicochemical. Summed up: (§4)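 Water solubility measured in µg/mL at pH 7.4 and at pH 3.0.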
Data set [15] is described as follows: Aqueous solubility at pH 3. It counts as physicochemical. In short, it runs like this: as §4
The subject of data set [16] is HCT-116. Kind of data set: Antitumor activity against human HCT116 cells xenografted in nude mouse assessed as tumor growth inhibition at 200 mg/kg, po after 17 days. Conditions: HCT-116, 408 h, read-out: TGI. It counts as functional. Summed up: as §3

Structures are written as SMILES. Values after ≈ are worked out from the molar mass of the structure shown.

The term IC50 denotes the midpoint of a concentration-inhibition curve. Regarding `Cc1ccc2c(NCc3ccc(NC(=O)C4CCN(Cc5ccccc5)CC4)cc3)nc(N3CCCC3)nc2c1`, the 50% inhibitory concentration (IC50) in [1] was greater than 7.79 µM; in data set [2], 0.66 µM; in [3], 0.79 µM.

In general, bioavailability refers to the share of a dose that reaches the circulation, judged against a reference dose that is usually intravenous. A lower bioavailability goes with poor availability. Turning to `Cc1ccc2c(NCc3ccc(NC(=O)C4CCN(Cc5ccc(F)cc5)CC4)cc3)nc(N(C)C)nc2c1`, the figures for the IC50 in data set [1], in data set [2] and in [3] were greater than 4.82 µM, 0.22 µM and 0.19 µM, respectively. In data set [4], this compound gave a bioavailability of 46%. Further, the results for the concentration at 8 h in data set [5] and in data set [6] were 440 ng/mL and 70300 ng/mL, respectively. Also, the Ratio in [7] is listed as 220.

Consider `Cc1ccc2c(NCc3ccc(NC(=O)C4CCN(Cc5ccccc5)CC4)cc3)nc(N3CCC3)nc2c1`, for which the IC50 in data set [1] is greater than 8.5 µM; in data set [2] it was 1 µM; in data set [3] it was 0.8 µM.

Consider `Cc1ccc2c(NCc3ccc(NC(=O)C4CCN(C5CCCCC5)CC4)cc3)nc(N(C)C)nc2c1`, for which the IC50 in data set [1] is greater than 8.32 µM; in data set [2], 0.75 µM; in data set [3], 0.81 µM.

`Cc1ccc2c(NCc3ccc(NC(=O)C4CCN(Cc5ccccc5)CC4)cc3)nc(N3CCNC(CCO)C3)nc2c1` (configuration not stated): the results for the IC50 in data set [1], in [2] and in data set [3] were greater than 8.42 µM, 2.27 µM and 2.12 µM, respectively.

As to `Cc1ccc2c(NCc3ccc(NC(=O)C4CCN(Cc5ccc(F)cc5Cl)CC4)cc3)nc(N(C)C)nc2c1`, the IC50 in [1] was greater than 5.91 µM; in data set [2], 0.52 µM; in data set [3], 0.21 µM.

As for `Cc1ccc2c(NCc3ccc(NC(=O)C4CCN(Cc5ccccc5)CC4)cc3)nc(N3CCCCCC3)nc2c1`, the figures for the IC50 in [1], in data set [2] and in data set [3] were greater than 6.88 µM, 1.04 µM and 0.96 µM, respectively.

As to `Cc1ccc2c(NCc3ccc(NC(=O)C4CCN(Cc5ccccc5)CC4)cc3)nc(N3CCN[C@@H](C)C3)nc2c1`, the IC50 in data set [1] was greater than 8.86 µM; in [2] it was 1.92 µM; in data set [3], 1.46 µM.

`Cc1ccc(CN2CCC(C(=O)Nc3ccc(CNc4nc(N(C)C)nc5cc(C)ccc45)cc3)CC2)cc1`: the concentration for half-maximal inhibition (IC50) is greater than 4.15 µM in data set [1], 0.47 µM in data set [2] and 0.5 µM in [3].

With `Cc1ccc2c(NCc3ccc(NC(=O)C4CCN(Cc5ccccc5F)CC4)cc3)nc(N(C)C)nc2c1`, the results for the IC50 in data set [1], in data set [2] and in [3] were greater than 6.67 µM, 0.53 µM and 0.32 µM, respectively.

Turning to `CNc1nc(NCc2ccc(-c3ccccc3C(=O)OC)cc2)c2ccccc2n1`, in data set [2], the IC50 came out at 0.6 µM.

With `Cc1ccc2c(NCc3ccc(NC(=O)C4CCN(Cc5ccc(Cl)cn5)CC4)cc3)nc(N(C)C)nc2c1`, the 50% inhibitory concentration (IC50) in data set [8] is 0.57 µM; in data set [1], greater than 5.4 µM; in data set [9], 0.41 µM.

As for `CCNc1nc(NCc2ccc(NC(=O)C3CCN(Cc4ccccc4)CC3)cc2)c2ccc(C)cc2n1`, the values for the IC50 in data set [1], in [2] and in data set [3] were greater than 2.14 µM, 1.38 µM and 1.13 µM, respectively.

Take `Cc1ccc2c(NCc3ccc(NC(=O)C4CCN(Cc5ccncc5)CC4)cc3)nc(N(C)C)nc2c1`: the concentration for half-maximal inhibition (IC50) is 1.18 µM in data set [8], greater than 8.07 µM in data set [1] and 0.9 µM in [9].

Take `Cc1ccc2c(NCc3ccc(NC(=O)C4CCN(C)CC4)cc3)nc(N(C)C)nc2c1`: the IC50 in data set [1] was greater than 17.3 µM; in [2], 1.92 µM; in data set [3] it was 1.67 µM.

Consider `CCN1CCN(c2nc(NCc3ccc(NC(=O)C4CCN(Cc5ccccc5)CC4)cc3)c3ccc(C)cc3n2)CC1`, for which the concentration for half-maximal inhibition (IC50) in data set [1] was greater than 13 µM; in data set [2], 1.26 µM; in data set [3], 1.12 µM.

For `Cc1ccc2c(NCc3ccc(NC(=O)C4CCN(Cc5ccc(Cl)cc5)CC4)cc3)nc(N(C)C)nc2c1`, the values for the IC50 in data set [1], in data set [2] and in [3] were greater than 3.18 µM, 0.39 µM and 0.32 µM, respectively.

Take `Cc1ccc2c(NCc3ccc(NC(=O)C4CCN(C(=O)OC(C)(C)C)CC4)cc3)nc(N(C)C)nc2c1`: the concentration for half-maximal inhibition (IC50) in [1] was greater than 4.82 µM; in [2], 0.76 µM; in [3] it was 0.85 µM.

As to `Cc1ccc2c(NCc3ccc(NC(=O)C4CCN(Cc5cccc(F)c5)CC4)cc3)nc(N(C)C)nc2c1`, the 50% inhibitory concentration (IC50) in data set [1] was greater than 4.17 µM; in [2] it was 0.33 µM; in data set [3], 0.35 µM.

As for `Cc1ccc2c(NCc3ccc(NC(=O)C4CCN(Cc5ccco5)CC4)cc3)nc(N(C)C)nc2c1`, the half-inhibitory concentration (IC50) is greater than 20 µM in data set [1], 1.83 µM in data set [2] and 1.93 µM in [3].

For the compound `Cc1ccc2c(NCc3ccc(NC(=O)C4CCN(Cc5ncc[nH]5)CC4)cc3)nc(N(C)C)nc2c1`, the IC50 in [1], in data set [2] and in data set [3] was greater than 20 µM each time.

In the case of `Cc1ccc2c(NCc3ccc(NC(=O)C4CCN(CC(C)C)CC4)cc3)nc(N(C)C)nc2c1`, the results for the IC50 in data set [1], in [2] and in data set [3] were greater than 10.5 µM, 0.65 µM and 0.96 µM, respectively.

Take `COc1ccc(CN2CCC(C(=O)Nc3ccc(CNc4nc(N(C)C)nc5cc(C)ccc45)cc3)CC2)cc1`: the figures for the concentration for half-maximal inhibition (IC50) in data set [1], in [2] and in data set [3] were greater than 6.18 µM, 0.52 µM and 0.45 µM, respectively.

One may read the solubility as how much of the substance goes into solution per volume. Read a high solubility as much dissolved substance. As to `Cc1ccc2c(NCc3ccc(NC(=O)C4CCN(Cc5ccccc5)CC4)cc3)nc(N(C)C)nc2c1`, the figures for the concentration for half-maximal inhibition (IC50) in data set [1], in data set [2] and in data set [3] were greater than 7.05 µM, 0.74 µM and 0.76 µM, respectively. This compound came in with a bioavailability in data set [4] of 41%. The concentration at 8 h in data set [10] was 2970 ng/mL; in data set [11], 90700 ng/mL. Besides, the inhibition in vivo at 200 mg/kg in data set [12] and in data set [16] was 20% throughout. The Ratio in data set [13] stood at 40. Besides, the solubility in data set [14] was 43 µg/mL (≈ 84.5 µM); in [15], greater than 100 µg/mL.

As to `Cc1ccc2c(NCc3ccc(NC(=O)C4CCN(Cc5ccccc5)CC4)cc3)nc(N3CCN(C)CC3)nc2c1`, the values for the 50% inhibitory concentration (IC50) in data set [1], in data set [2] and in data set [3] were greater than 17.7 µM, 1.58 µM and 1.32 µM, respectively.

Regarding `Cc1ccc2c(NCc3ccc(NC(=O)C4CCN(Cc5ccccc5)CC4)cc3)nc(N(C)CCCN(C)C)nc2c1`, the IC50 was greater than 8.62 µM in data set [1], 1.41 µM in data set [2] and 1.31 µM in [3].

Consider `Cc1ccc2c(NCc3ccc(NC(=O)C4CCN(Cc5ccccc5)CC4)cc3)nc(N(C)CCN(C)C)nc2c1`, for which the IC50 in data set [1] is greater than 8.83 µM; in data set [2], 2.26 µM; in data set [3], 1.44 µM.

In the case of `Cc1ccc2c(NCc3ccc(NC(=O)C4CCN(Cc5ccccc5)CC4)cc3)nc(N3CCC(N4CCCC4)CC3)nc2c1`, the half-inhibitory concentration (IC50) in data set [1] was greater than 8.09 µM; in data set [2], 0.96 µM; in [3], 0.85 µM.

In the case of `CCCCN1CCC(C(=O)Nc2ccc(CNc3nc(N(C)C)nc4cc(C)ccc34)cc2)CC1`, the IC50 is greater than 10.5 µM in data set [1], 1.47 µM in [2] and 1.17 µM in data set [3].

The values are drawn from ChEMBL document CHEMBL1155327, “2,4-Diamino-quinazolines as inhibitors of beta-catenin/Tcf-4 pathway: Potential treatment for colorectal cancer” (Bioorg Med Chem Lett, 2009).
